In ChEMBL document CHEMBL1123239, “Synthesis and adrenergic activity of ring-fluorinated phenylephrines” (J Med Chem, 1986):

Legend:
Cavia porcellus [1] = species: Cavia porcellus; assay: Stimulation of [3H]phosphatidylinositol turnover in synaptoneurosomes at a concentration of 100 uM; assay type: functional
Procedure, shortened: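 Nonfiltered guinea pig cortical synaptoneurosomes prelabeled 60 min at 37 °C with 1 μM [3H]inositol in Krebs–Henseleit buffer under O2/CO2 (95:5). Washed, resuspended with 10 mM LiCl (~1 mg protein/tube). Agonist at 100 μM, 90 min at 37 °C. Stopped by centrifugation, TCA extraction; [3H]inositol phosphates measured in supernatant.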

Cavia porcellus [2] = species: Cavia porcellus; assay: Compound was evaluated for its agonist potency by measurement of contraction of guinea pig aortic strips; assay type: functional; details: Aorta
Procedure, shortened: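 Cumulative concentration-response, 3–200 μM in 2–3-fold steps. Isometric tension recorded; EC50 = concentration giving half of maximal contraction to supramaximal (-)-NE (30–50 μM), measured before and after each curve.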

Cavia porcellus [3] = species: Cavia porcellus; assay: Compound was evaluated for its agonist potency by measurement of potentiation of 2-chloroadenosine stimulation of cyclic AMP accumulation in guinea pig cerebral cortical synaptoneurosomal preparations.; assay type: functional
[4] = Compound was tested for its ability to displace [3H]WB-4101 form alpha-1 adrenergic receptor site in guinea pig cerebral cortical membranes.; parameters: species or system Cavia porcellus
Procedure, shortened: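 Guinea pig (male Hartley) cerebral cortex membranes in 50 mM Tris-HCl pH 7.4, ~0.9–1.2 mg protein/mL. […] Ki from IC50 by Cheng-Prusoff; 3–5 experiments or one in triplicate.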

[5] = molecular target: T1, Adrenergic receptor alpha-2 (Homo sapiens, UniProt P08913+P18825+P18089); assay: (§1) Compound was tested for its ability to displace [3H]clonidine form alpha-2 adrenergic receptor site in guinea pig cerebral cortical membranes.; parameters: species or system Cavia porcellus; details: target entry is the homologue from another species
T1 sequence (P08913 whole entry): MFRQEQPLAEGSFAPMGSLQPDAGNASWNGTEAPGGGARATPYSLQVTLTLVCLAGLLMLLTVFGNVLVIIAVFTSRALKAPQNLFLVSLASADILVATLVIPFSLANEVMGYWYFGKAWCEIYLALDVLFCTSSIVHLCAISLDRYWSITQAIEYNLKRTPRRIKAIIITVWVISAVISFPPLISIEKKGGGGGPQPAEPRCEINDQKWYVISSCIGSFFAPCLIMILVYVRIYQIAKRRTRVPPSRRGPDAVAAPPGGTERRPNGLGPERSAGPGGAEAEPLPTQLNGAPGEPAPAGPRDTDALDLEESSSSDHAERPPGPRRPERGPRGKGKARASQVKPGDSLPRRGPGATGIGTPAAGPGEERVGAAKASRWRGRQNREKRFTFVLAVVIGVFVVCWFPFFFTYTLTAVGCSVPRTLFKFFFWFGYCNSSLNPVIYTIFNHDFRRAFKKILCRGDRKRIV
T1 sequence (P18825 whole entry): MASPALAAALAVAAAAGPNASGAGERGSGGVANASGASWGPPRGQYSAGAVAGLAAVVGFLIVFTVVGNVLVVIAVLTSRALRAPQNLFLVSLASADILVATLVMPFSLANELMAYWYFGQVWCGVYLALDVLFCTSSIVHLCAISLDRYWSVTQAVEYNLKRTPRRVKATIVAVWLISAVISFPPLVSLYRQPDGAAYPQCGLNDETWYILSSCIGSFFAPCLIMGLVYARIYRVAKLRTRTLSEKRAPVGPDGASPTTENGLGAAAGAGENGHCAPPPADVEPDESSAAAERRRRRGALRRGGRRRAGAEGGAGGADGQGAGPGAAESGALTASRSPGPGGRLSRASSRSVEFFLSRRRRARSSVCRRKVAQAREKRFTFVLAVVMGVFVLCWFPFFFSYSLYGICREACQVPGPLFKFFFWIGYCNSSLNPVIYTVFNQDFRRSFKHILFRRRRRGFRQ
T1 sequence (P18089 whole entry): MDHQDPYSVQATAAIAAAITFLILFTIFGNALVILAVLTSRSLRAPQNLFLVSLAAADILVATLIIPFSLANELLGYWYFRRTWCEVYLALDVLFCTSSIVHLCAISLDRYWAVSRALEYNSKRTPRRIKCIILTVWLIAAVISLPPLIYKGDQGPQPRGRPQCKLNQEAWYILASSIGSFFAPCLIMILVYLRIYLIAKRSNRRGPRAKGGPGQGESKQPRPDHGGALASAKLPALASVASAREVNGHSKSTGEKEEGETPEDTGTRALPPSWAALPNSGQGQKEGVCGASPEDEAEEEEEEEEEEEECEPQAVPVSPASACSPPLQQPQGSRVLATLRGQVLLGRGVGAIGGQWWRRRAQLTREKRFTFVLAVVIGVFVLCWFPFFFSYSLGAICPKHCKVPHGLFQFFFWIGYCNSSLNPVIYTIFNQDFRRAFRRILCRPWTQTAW
Procedure, shortened: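 Guinea pig (male Hartley) cerebral cortex membranes in 50 mM Tris-HCl pH 7.4. Ki from IC50 by Cheng-Prusoff; 3–5 experiments or one in triplicate.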

[6] = Compound was tested for its ability to displace [3H]-prazosin form alpha-1 adrenergic receptor site in guinea pig cerebral cortical membranes.; parameters: species or system Cavia porcellus
Procedure, shortened: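 Guinea pig (male Hartley) cerebral cortex membranes, homogenised and washed in 50 mM Tris-HCl pH 7.4, ~0.9–1.2 mg protein/mL. 0.5 nM [3H]prazosin (Kd 0.5 nM), 30 min at 30 °C; nonspecific with 10 μM phentolamine. Ki from IC50 by Cheng-Prusoff; 3–5 experiments or one in triplicate.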

[7] = molecular target: T1, Adrenergic receptor alpha-2; assay: as §1; parameters: species or system Cavia porcellus; details: target entry is the homologue from another species; remark: listed apart in the source
Procedure, shortened: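 Guinea pig (male Hartley) cerebral cortex membranes in 50 mM Tris-HCl pH 7.4. […] Ki from IC50 by Cheng-Prusoff; 3–5 experiments or one in triplicate.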

## CNCC(O)c1cccc(O)c1F (racemic)
Cavia porcellus [1]
  Control: 134%
Cavia porcellus [2]
  EC50: 105 µM
Cavia porcellus [3]
  EC50: 40 µM
[4]
  Ki: 6.6 µM
[5]
  Ki: 1.2 µM
[6]
  Ki: 17 µM

## CNCC(O)c1cc(O)ccc1F (racemic)
Cavia porcellus [1]
  Control: 162%
Cavia porcellus [2]
  EC50: 11 µM
Cavia porcellus [3]
  EC50: 4 µM
[7]
  Ki: 0.23 µM
[4]
  Ki: 1.3 µM
[6]
  Ki: 2.1 µM

## CNCC(O)c1ccc(F)c(O)c1 (racemic)
Cavia porcellus [1]
  Control: 136%
Cavia porcellus [2]
  EC50: 39 µM
Cavia porcellus [3]
  EC50: 35 µM
[7]
  Ki: 1 µM
[4]
  Ki: 3.7 µM
[6]
  Ki: 10 µM

## CNC[C@H](O)c1cccc(O)c1 [PHENYLEPHRINE]
Cavia porcellus [1]
  Control: 161%
Cavia porcellus [2]
  EC50: 27 µM
Cavia porcellus [3]
  EC50: 26 µM
[4]
  Ki: 2.5 µM
